{"source": "ChEMBL document CHEMBL1781963", "about": "“Discovery of novel hepatoselective HMG-CoA reductase inhibitors for treating hypercholesterolemia: a bench-to-bedside case study on tissue selective drug distribution” (Bioorg Med Chem Lett, 2011)", "key": {"[1]": {"target": "T1, OATP1A4 (Rattus norvegicus, UniProt O35913)", "T1 sequence (O35913 whole entry)": "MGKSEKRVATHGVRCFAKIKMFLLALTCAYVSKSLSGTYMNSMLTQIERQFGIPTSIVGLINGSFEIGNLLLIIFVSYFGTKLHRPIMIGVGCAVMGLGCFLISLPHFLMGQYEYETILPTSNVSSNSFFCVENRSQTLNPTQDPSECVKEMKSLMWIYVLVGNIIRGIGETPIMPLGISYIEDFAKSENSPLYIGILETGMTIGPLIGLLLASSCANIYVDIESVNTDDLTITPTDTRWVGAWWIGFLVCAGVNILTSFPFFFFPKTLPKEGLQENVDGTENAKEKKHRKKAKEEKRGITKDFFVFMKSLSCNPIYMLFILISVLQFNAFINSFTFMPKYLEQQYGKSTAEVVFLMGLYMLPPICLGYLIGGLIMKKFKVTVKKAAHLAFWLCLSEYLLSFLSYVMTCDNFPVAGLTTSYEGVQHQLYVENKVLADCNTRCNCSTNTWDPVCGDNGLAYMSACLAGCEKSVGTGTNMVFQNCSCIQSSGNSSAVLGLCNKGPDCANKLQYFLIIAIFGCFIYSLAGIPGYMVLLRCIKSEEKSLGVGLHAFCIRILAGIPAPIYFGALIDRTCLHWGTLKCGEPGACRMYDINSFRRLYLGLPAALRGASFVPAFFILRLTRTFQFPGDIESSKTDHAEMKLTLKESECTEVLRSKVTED", "assay": "Drug uptake by rat hepatic OATP1A4 transporters expressed in CHO cells at 1 uM relative to wild type CHO cells", "assay_type": "ADME, cell-based", "settings": "CHO cells expressing rat OATP1A4, read-out: FC", "procedure,_shortened": "(§1)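 Individual hepatic OATP transporters were over-expressed in CHO or HEK293 cells: rat rOatp1a1, rOatp1a4 and rOatp1b2, and human hOATP1B1, hOATP1B3 and hOATP2B1. Substrate uptake is expressed as fold difference relative to the wild-type parental line. Rosuvastatin/pravastatin served as positive control and midazolam as negative control in each assay.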"}, "[2]": {"target": "T2, OATP2B1 (Homo sapiens, UniProt O94956)", "T2 sequence (O94956 whole entry)": "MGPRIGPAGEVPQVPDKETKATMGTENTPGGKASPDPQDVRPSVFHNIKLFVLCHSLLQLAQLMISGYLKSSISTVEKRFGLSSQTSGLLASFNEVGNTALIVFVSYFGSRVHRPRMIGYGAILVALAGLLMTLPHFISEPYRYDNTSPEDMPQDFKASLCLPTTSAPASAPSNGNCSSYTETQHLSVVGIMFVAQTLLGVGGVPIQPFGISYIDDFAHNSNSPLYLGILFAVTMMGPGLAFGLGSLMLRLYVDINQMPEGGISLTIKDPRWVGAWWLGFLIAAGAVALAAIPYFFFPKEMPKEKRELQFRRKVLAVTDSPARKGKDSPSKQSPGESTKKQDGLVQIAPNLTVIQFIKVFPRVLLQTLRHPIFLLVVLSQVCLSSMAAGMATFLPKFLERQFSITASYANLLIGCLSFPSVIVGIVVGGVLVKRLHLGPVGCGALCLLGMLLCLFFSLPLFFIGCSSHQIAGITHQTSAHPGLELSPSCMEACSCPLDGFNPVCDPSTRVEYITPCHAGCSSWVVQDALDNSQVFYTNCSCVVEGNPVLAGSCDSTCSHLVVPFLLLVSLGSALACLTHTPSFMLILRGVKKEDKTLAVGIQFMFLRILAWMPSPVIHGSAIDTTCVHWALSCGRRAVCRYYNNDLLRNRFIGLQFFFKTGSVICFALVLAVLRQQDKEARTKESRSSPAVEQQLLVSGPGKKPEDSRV", "assay": "Drug uptake by human hepatic OATP2B1 transporter expressed in HEK293 cells at 1 uM relative to wild-type HEK293 cells", "assay_type": "ADME, cell-based", "settings": "HEK293 cells expressing human OATP2B1, read-out: FC", "procedure,_shortened": "as §1"}, "[3]": {"target": "T3, OATP1A1 (Rattus norvegicus, UniProt P46720)", "T3 sequence (P46720 whole entry)": "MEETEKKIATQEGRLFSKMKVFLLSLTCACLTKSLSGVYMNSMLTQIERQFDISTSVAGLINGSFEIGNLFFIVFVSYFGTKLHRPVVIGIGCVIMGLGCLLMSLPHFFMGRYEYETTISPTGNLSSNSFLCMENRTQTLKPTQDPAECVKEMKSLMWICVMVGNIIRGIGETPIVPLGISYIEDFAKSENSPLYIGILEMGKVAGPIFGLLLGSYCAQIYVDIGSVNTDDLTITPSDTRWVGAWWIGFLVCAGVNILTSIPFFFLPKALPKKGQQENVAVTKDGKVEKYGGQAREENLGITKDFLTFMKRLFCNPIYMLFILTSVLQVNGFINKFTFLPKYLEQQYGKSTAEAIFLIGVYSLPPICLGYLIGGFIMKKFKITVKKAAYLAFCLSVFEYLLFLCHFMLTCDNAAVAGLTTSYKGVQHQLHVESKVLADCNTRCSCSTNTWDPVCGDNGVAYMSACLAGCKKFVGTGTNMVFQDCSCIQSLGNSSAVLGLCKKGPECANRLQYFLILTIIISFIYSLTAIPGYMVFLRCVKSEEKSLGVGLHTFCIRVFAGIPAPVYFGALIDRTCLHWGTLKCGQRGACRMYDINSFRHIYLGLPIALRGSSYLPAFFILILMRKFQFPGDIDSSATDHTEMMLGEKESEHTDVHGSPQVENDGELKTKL", "assay": "Drug uptake by rat hepatic OATP1A1 transporters expressed in CHO cells at 10 uM relative to wild type CHO cells", "assay_type": "ADME, cell-based", "settings": "CHO cells expressing rat OATP1A1, read-out: FC", "procedure,_shortened": "as §1"}, "[4]": {"target": "T3, OATP1A1", "assay": "Drug uptake by rat hepatic OATP1A1 transporters expressed in CHO cells at 1 uM relative to wild type CHO cells", "assay_type": "ADME, cell-based", "settings": "CHO cells expressing rat OATP1A1, read-out: FC", "procedure,_shortened": "as §1"}, "[5]": {"assay": "Lipophilicity, log D of the compound at pH 7.4 by shake flask method", "assay_type": "physicochemical", "settings": "buffer", "procedure,_shortened": "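Log D at pH 7.4 by shake flask.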"}, "[6]": {"tested_on": "Hepatocyte", "assay": "Drug uptake in sandwich-cultured rat hepatocytes assessed per mg of protein at 1 uM in presence of rifamycin SV", "assay_type": "ADME, cell-based", "procedure,_shortened": "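Rat or human hepatocytes were cultured in sandwich configuration with a Matrigel overlay and compound uptake was measured. Active uptake was assessed by inhibition with the pan-OATP inhibitor rifamycin SV. Rosuvastatin/pravastatin served as positive control and midazolam as negative control.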"}, "[7]": {"tested_on": "L6", "assay": "Selectivity ratio of IC50 for cholesterol synthesis in rat L6 cells to IC50 for cholesterol synthesis in rat hepatocytes"}}, "data": [{"smiles": "Cc1ncc2n1-c1ccc(Cl)cc1C(c1ccccc1F)=NC2", "note": "[MIDAZOLAM]", "values": [{"measurement": "uptake ratio at 1 µM", "setting": "[1]", "value": 0.93}, {"measurement": "uptake ratio at 1 µM", "setting": "[2]", "value": 0.8}, {"measurement": "uptake ratio at 10 µM", "setting": "[3]", "value": 1.7}, {"measurement": "uptake ratio at 1 µM", "setting": "[4]", "value": 1.6}]}, {"smiles": "CC[C@H](C)C(=O)O[C@H]1C[C@H](O)C=C2C=C[C@H](C)[C@H](CC[C@@H](O)C[C@@H](O)CC(=O)O)[C@H]21", "note": "[PRAVASTATIN]", "values": [{"measurement": "uptake ratio at 1 µM", "setting": "[1]", "value": 1.5}, {"measurement": "uptake ratio at 10 µM", "setting": "[3]", "value": 3.9}, {"measurement": "uptake ratio at 1 µM", "setting": "[4]", "value": 2.4}]}, {"smiles": "Cc1ccc(CNC(=O)c2nn(-c3ccc(F)cc3)c(CC[C@@H](O)C[C@@H](O)CC(=O)O)c2C(C)C)cc1", "values": [{"measurement": "logD", "setting": "[5]", "value": 0.24}, {"measurement": "uptake ratio at 1 µM", "setting": "[1]", "value": 2.7}, {"measurement": "Drug uptake", "setting": "[6]", "value": 98, "unit": "%"}, {"measurement": "uptake ratio at 1 µM", "setting": "[2]", "value": 2.1}, {"measurement": "Ratio IC50", "setting": "[7]", "value": 810}, {"measurement": "uptake ratio at 10 µM", "setting": "[3]", "value": 4.2}, {"measurement": "uptake ratio at 1 µM", "setting": "[4]", "value": 3.6}]}, {"smiles": "O=C([O-])C[C@H](O)C[C@H](O)CCn1c(-c2ccc(F)cc2)nc(C(=O)NCc2cccc(F)c2)c1C1CC1.[Na+]", "values": [{"measurement": "logD", "setting": "[5]", "value": 0.51}, {"measurement": "uptake ratio at 1 µM", "setting": "[1]", "value": 4.4}, {"measurement": "Drug uptake", "setting": "[6]", "value": 100, "unit": "%"}, {"measurement": "uptake ratio at 1 µM", "setting": "[2]", "value": 7.1}, {"measurement": "Ratio IC50", "setting": "[7]", "value": 4440}, {"measurement": "uptake ratio at 10 µM", "setting": "[3]", "value": 4.4}, {"measurement": "uptake ratio at 1 µM", "setting": "[4]", "value": 5.8}]}, {"smiles": "CC(C)c1nc(N(C)S(C)(=O)=O)nc(-c2ccc(F)cc2)c1/C=C/[C@@H](O)C[C@@H](O)CC(=O)O", "note": "[ROSUVASTATIN]", "values": [{"measurement": "logD", "setting": "[5]", "value": 1.01}, {"measurement": "uptake ratio at 1 µM", "setting": "[1]", "value": 8.6}, {"measurement": "Drug uptake", "setting": "[6]", "value": 97, "unit": "%"}, {"measurement": "uptake ratio at 1 µM", "setting": "[2]", "value": 5.5}, {"measurement": "Ratio IC50", "setting": "[7]", "value": 830}, {"measurement": "uptake ratio at 10 µM", "setting": "[3]", "value": 5.3}, {"measurement": "uptake ratio at 1 µM", "setting": "[4]", "value": 8.2}]}]}
